# Experimental data taken from BindingDB's records for doi:10.1016/j.bmcl.2007.12.018 (Novartis Institute For Biomedical Research, 2008).
# Molecular target: RAC-alpha serine/threonine-protein kinase (Homo sapiens, UniProt P31749)
# Test: Inhibition of phosphorylation of T308-PKB in human U87MG cells by ELISA
# How it was run: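 Cell capture ELISA for phospho-T308 PKB in U87MG cells; IC50 determined.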
# RAC-alpha serine/threonine-protein kinase, sequence (P31749 whole entry): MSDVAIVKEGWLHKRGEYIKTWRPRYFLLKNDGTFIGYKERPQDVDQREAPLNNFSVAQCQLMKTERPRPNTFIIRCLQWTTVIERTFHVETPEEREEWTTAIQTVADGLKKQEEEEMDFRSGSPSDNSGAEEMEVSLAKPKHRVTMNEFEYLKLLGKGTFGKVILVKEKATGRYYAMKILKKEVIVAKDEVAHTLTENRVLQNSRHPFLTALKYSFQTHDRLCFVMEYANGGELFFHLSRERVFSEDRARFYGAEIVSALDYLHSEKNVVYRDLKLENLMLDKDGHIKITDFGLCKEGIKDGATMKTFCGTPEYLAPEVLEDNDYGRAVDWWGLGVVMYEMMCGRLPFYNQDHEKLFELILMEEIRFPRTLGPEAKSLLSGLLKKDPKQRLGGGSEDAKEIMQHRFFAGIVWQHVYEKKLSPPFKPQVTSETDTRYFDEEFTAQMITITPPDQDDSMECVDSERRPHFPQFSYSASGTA
row,Structure (SMILES),IC50 [µM]
1,CCc1nc2cnc3ccc(C#Cc4cccnc4)cc3c2n1-c1ccc(CC#N)cc1,0.138
2,Cc1nc2cnc3ccc(C#Cc4cccnc4)cc3c2n1-c1ccc(C(C)C#N)cc1 (centres undefined),0.045
3,Cc1nc2cnc3ccc(C#Cc4cccnc4)cc3c2n1-c1ccc(CC#N)cc1,0.077
4,Cn1c(=O)n(-c2ccc(C(C)(C)C#N)cc2)c2c3cc(C#Cc4cccnc4)ccc3ncc21,0.033
